Data: ChEMBL document CHEMBL1153231, “Novel thioamide derivatives as neutral CB1 receptor antagonists” (Bioorg Med Chem Lett, 2010)
Values after ≈ are worked out from the molar mass of the structure shown.

How the values were obtained:
[1] = molecular target: Cannabinoid receptor 1 (Homo sapiens, UniProt P21554); assay: Agonist activity at human CB1 receptor assessed as stimulation of [35S]GTPgammaS binding; format: functional
[2] = Plasma concentration in mouse at 20 umol/kg, po after 2 hrs; format: ADME, organism-based
Summary of the method: (§1)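 Cafeteria-diet-induced obese mice were given repeated peroral doses. Plasma and brain tissue were sampled 0.5 h, 2 h and 6 h after the last dose, and after a 7-day washout. Levels of both the parent thioamide and its carboxamide counterpart were measured in the same samples. Plasma levels are per litre and brain levels per gram of tissue.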

[3] = Drug level in mouse brain at 20 umol/kg, po after 2 hrs; format: ADME, organism-based; summary of the method: as §1
[4] = Plasma concentration in mouse at 20 umol/kg, po after 7 days; format: ADME, organism-based; summary of the method: as §1
[5] = Drug level in mouse brain at 20 umol/kg, po after 6 hrs; format: ADME, organism-based; summary of the method: as §1
[6] = Plasma concentration in mouse at 20 umol/kg, po after 0.5 hrs; format: ADME, organism-based; summary of the method: as §1
[7] = Aqueous solubility of the compound; format: physicochemical
[8] = Drug level in mouse brain at 20 umol/kg, po after 0.5 hrs; format: ADME, organism-based; summary of the method: as §1
[9] = Plasma concentration in mouse at 20 umol/kg, po after 6 hrs; format: ADME, organism-based; summary of the method: as §1
[10] = tested on: Mus musculus; assay: Reduction in body weight of diet induced obese C57BL/6 mouse at 20 umol/kg after 1 to 3 weeks relative to control; format: functional; design: scale not given: the % may be the effect or the level left
Summary of the method: (§2)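 The test agents were given perorally to cafeteria-diet-induced obese mice over 1–3 weeks. Body weight was tracked as a percentage of initial body weight and compared with vehicle-treated animals.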

[11] = tested on: Mus musculus; assay: Reduction in body weight of diet induced obese C57BL/6 mouse at 20-60 umol/kg after 1 week relative to control; format: functional; design: scale not given: the % may be the effect or the level left; summary of the method: as §2
[12] = Drug level in mouse brain at 20 umol/kg, po after 7 days; format: ADME, organism-based; summary of the method: as §1

Cannabinoid receptor 1, sequence (P21554 whole entry): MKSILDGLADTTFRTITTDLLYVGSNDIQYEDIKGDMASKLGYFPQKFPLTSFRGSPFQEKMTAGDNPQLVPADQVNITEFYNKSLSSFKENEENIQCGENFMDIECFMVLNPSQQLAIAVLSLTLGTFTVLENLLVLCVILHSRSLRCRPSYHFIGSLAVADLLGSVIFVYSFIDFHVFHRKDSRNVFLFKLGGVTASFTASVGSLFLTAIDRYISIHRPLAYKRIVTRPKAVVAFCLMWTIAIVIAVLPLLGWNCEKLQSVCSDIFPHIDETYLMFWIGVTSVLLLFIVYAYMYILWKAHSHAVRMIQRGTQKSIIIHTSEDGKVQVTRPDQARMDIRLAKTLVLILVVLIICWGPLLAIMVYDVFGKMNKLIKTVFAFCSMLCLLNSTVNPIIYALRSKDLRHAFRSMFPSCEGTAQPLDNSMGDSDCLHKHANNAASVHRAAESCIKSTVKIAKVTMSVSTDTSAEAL

IC50 [1] [nM] | concentration at 2 h [2] [nM] | concentration at 2 h [3] [µmol/g] | concentration at 168 h [4] [nM] | concentration at 6 h [5] [µmol/g] | concentration at 0.5 h [6] [nM] | solubility [7] [µM] | concentration at 0.5 h [8] [µmol/g] | concentration at 6 h [9] [nM] | concentration at 168 h [12] [µmol/g] | Compound | Activity [10] [%] | Activity [11] [%]
2.9 | 153 | 0.08 | 24 | 0.07 | 136 | < 0.1 | 0.05 | 148 |  | COCc1nc(-c2ccc(Cl)cc2)c(-c2ccc(Cl)cc2)nc1C(=O)NC1CCC(F)(F)CC1 |  | 
4.5 |  |  |  |  |  | 6.6 (≈ 3.16 µg/mL) |  |  |  | FC1(F)CCC(NC(=S)c2cnc(-c3ccc(Cl)cc3)c(-c3ccc(Cl)cc3)n2)CC1 |  | 
5.8 |  |  |  |  |  | 6.1 (≈ 2.7 µg/mL) |  |  |  | S=C(NC1CCCCC1)c1cnc(-c2ccc(Cl)cc2)c(-c2ccc(Cl)cc2)n1 |  | 
5.3 |  |  |  |  |  | < 0.1 |  |  |  | O=C(NC1CCC(F)(F)CC1)c1cnc(-c2ccc(Cl)cc2)c(-c2ccc(Cl)cc2)n1 |  | 
 | 1950 | 1.69 |  | 0.68 | 1360 | < 1.1 | 1.11 | 900 |  | Cc1c(C(=O)NN2CCCCC2)nn(-c2ccc(Cl)cc2Cl)c1-c1ccc(Cl)cc1 [RIMONABANT] | 85 | 
2.4 | 604 | 0.32 | 32 | 0.14 | 403 | < 0.1 | 0.18 | 137 | 0.05 | COCc1nc(-c2ccc(Cl)cc2)c(-c2ccc(Cl)cc2)nc1C(=S)NC1CCC(F)(F)CC1 |  | 85

Compound | IC50 [1] [nM] | concentration at 2 h [2] [nM] | concentration at 2 h [3] [µmol/g] | concentration at 168 h [4] [nM] | concentration at 6 h [5] [µmol/g] | concentration at 0.5 h [6] [nM] | solubility [7] [µM] | concentration at 0.5 h [8] [µmol/g] | concentration at 6 h [9] [nM] | concentration at 168 h [12] [µmol/g] | Activity [10] [%] | Activity [11] [%]
O=C(NC1CCCCC1)c1cnc(-c2ccc(Cl)cc2)c(-c2ccc(Cl)cc2)n1 | 16.6 |  |  |  |  |  | < 0.1 |  |  |  |  | 
